Data taken from ChEMBL document CHEMBL5338772, “Stereochemical Control of Splice Modulation in FD-895 Analogues” (J Med Chem, 2023).
Active and inactive are the calls of the source. No cut-off for these calls is given here.

What was measured:
HCT-116 [1] = test: Cytotoxicity against human HCT-116 cells assessed as reduction in cell viability at 500 nM incubated for 24 hrs by MTS assay; format: toxicity, cell-based; conditions: hct-116, 24 h, 0.5 µM
Outline: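 HCT-116 cells plated at 5 × 10³ cells/well in supplemented McCoy's 5a and grown 24 h at 37 °C, 5% CO₂. Compound given at 500 nM, the top dose of the 24 h splicing series, in 0.5% DMSO for 24 h. Cells washed with PBS, MTS reagent added for 2 h at 37 °C, A490 read against A690.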

SF3A1 pre-mRNA [2] = test: Modulation of splicing in SF3A1 pre-mRNA in human HCT-116 cells assessed as intron 6 retention at 100 to 500 nM incubated for 24 hrs by qRT-PCR analysis; format: functional, cell-based; conditions: dose 100-500 nM
Outline: (§1)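 HCT-116 cells in supplemented McCoy's 5a with 0.5% DMSO, treated 24 h at 100, 250 or 500 nM; untreated cells as control. Total RNA isolated, 1 µg DNase I-treated, reverse transcribed. qPCR on 5 ng cDNA with 2.5 µM each primer, 40 cycles of 95 °C 30 s, 55 °C 60 s, 72 °C 60 s. Splice-event primers for intron retention or exon skipping; SF2 primers measure total expression. 2^-CT method relative to GAPDH, untreated set at 1.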

DNAJB1 pre-mRNA [3] = test: Modulation of splicing in DNAJB1 pre-mRNA in human HCT-116 cells assessed as intron 2 retention level at 9 uM incubated for 4 hrs by qRT-PCR analysis; format: functional, cell-based; conditions: filed as modulator
[4] = Cytotoxicity against human HCT-116 cells assessed as cell growth inhibition incubated for 72 hrs by MTS assay; format: toxicity, cell-based
Outline: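 HCT-116 cells (ATCC; split every other day, no more than five generations, mycoplasma-tested) plated at 5 × 10³ cells/well in supplemented McCoy's 5a and grown 24 h at 37 °C, 5% CO₂. Compound added from DMSO (0.5% DMSO final) for 72 h. Cells washed with PBS, MTS reagent added for 2 h at 37 °C, A490 read against A690. GI₅₀ fitted from dose curves of 3 biological replicates.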

SF3B1 pre-mRNA [5] = test: Modulation of splicing in SF3B1 pre-mRNA in human HCT-116 cells assessed as intron 13 retention level at 9 uM incubated for 4 hrs by qRT-PCR analysis; format: functional, cell-based; conditions: filed as modulator
Outline: (§2)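 HCT-116 cells in supplemented McCoy's 5a, compound added from DMSO stock to a final 0.5% DMSO, 4 h at a single standardized concentration per analogue. Total RNA isolated and DNase-treated (1 µg). qPCR used 2.5 µM each primer on 5 ng cDNA, 40 cycles. Intron retention was computed by the 2^-CT method relative to GAPDH and expressed versus untreated cells set to 1.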

SF3B1 pre-mRNA [6] = test: Modulation of splicing in SF3B1 pre-mRNA in human HCT-116 cells assessed as intron 13 retention at 100 to 500 nM incubated for 24 hrs by qRT-PCR analysis; format: functional, cell-based; conditions: dose 100-500 nM
Outline: (§3)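 HCT-116 cells in supplemented McCoy's 5a with 0.5% final DMSO were treated for 24 h at 100, 250 or 500 nM. Total RNA isolated and DNase-treated (1 µg). qPCR used 2.5 µM each primer on 5 ng cDNA, 40 cycles. Intron retention was computed by the 2^-CT method relative to GAPDH and expressed versus untreated cells set to 1.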

SF3B2 pre-mRNA [7] = test: Modulation of splicing in SF3B2 pre-mRNA in human HCT-116 cells assessed as intron 10 retention level at 9 uM incubated for 4 hrs by qRT-PCR analysis; format: functional, cell-based; conditions: filed as modulator; outline: as §2
AURKA pre-mRNA [8] = test: Modulation of splicing in AURKA pre-mRNA in human HCT-116 cells assessed as effect on exon 4 skipping at 9 uM incubated for 4 hrs by qRT-PCR analysis; format: functional, cell-based; conditions: filed as modulator
SF3A1 pre-mRNA [9] = test: Modulation of splicing in SF3A1 pre-mRNA in human HCT-116 cells assessed as intron 6 retention level at 9 uM incubated for 4 hrs by qRT-PCR analysis; format: functional, cell-based; conditions: filed as modulator
SF3A3 pre-mRNA [10] = test: Modulation of splicing in SF3A3 pre-mRNA in human HCT-116 cells assessed as intron 5 retention level at 9 uM incubated for 4 hrs by qRT-PCR analysis; format: functional, cell-based; conditions: filed as modulator; outline: as §2
HCT-116 [11] = test: Modulation of splicing in MCL-1L pre-mRNA in human HCT-116 cells assessed as intron 5 retention at 100 to 500 nM incubated for 24 hrs by qRT-PCR analysis; format: functional, cell-based; conditions: dose 100-500 nM; outline: as §1
SF3A3 pre-mRNA [12] = test: Modulation of splicing in SF3A3 pre-mRNA in human HCT-116 cells assessed as intron 5 retention at 100 to 500 nM incubated for 24 hrs by qRT-PCR analysis; format: functional, cell-based; conditions: dose 100-500 nM; outline: as §1
HCT-116 [13] = test: Cytotoxicity against human HCT-116 cells assessed as reduction in cell viability at 9 uM incubated for 4 hrs by MTS assay; format: toxicity, cell-based; conditions: hct-116, 4 h
DNAJB1 pre-mRNA [14] = test: Modulation of splicing in DNAJB1 pre-mRNA in human HCT-116 cells assessed as intron 2 retention at 100 to 500 nM incubated for 24 hrs by qRT-PCR analysis; format: functional, cell-based; conditions: dose 100-500 nM; outline: as §1
HCT-116 [15] = test: Upregulation of PLK-1 mRNA expression in human HCT-116 cells at 100 to 500 nM incubated for 24 hrs by qRT-PCR analysis; format: functional, cell-based; conditions: dose 100-500 nM
Outline: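 24 h treatment of HCT-116 cells at 100, 250 or 500 nM, 0.5% final DMSO in supplemented McCoy's 5a. RNA isolated, DNase-treated, then qRT-PCR with 2.5 µM each primer on 5 ng cDNA. Levels by the 2^-CT method relative to GAPDH, normalized to untreated cells at 1.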

SF3B2 pre-mRNA [16] = test: Modulation of splicing in SF3B2 pre-mRNA in human HCT-116 cells assessed as intron 10 retention at 100 to 500 nM incubated for 24 hrs by qRT-PCR analysis; format: functional, cell-based; conditions: dose 100-500 nM; outline: as §3
HCT-116 [17] = test: Cytotoxicity against human HCT-116 cells assessed as reduction in cell viability at 750 nM incubated for 4 hrs by MTS assay; format: toxicity, cell-based; conditions: hct-116, 4 h, 0.75 µM
AURKA pre-mRNA [18] = test: Modulation of splicing in AURKA pre-mRNA in human HCT-116 cells assessed as effect on exon 4 skipping at 750 nM incubated for 4 hrs by qRT-PCR analysis; format: functional, cell-based; conditions: filed as modulator
DNAJB1 pre-mRNA [19] = test: Modulation of splicing in DNAJB1 pre-mRNA in human HCT-116 cells assessed as intron 2 retention level at 750 nM incubated for 4 hrs by qRT-PCR analysis; format: functional, cell-based; conditions: filed as modulator
SF3B2 pre-mRNA [20] = test: Modulation of splicing in SF3B2 pre-mRNA in human HCT-116 cells assessed as intron 10 retention level at 750 nM incubated for 4 hrs by qRT-PCR analysis; format: functional, cell-based; conditions: filed as modulator; outline: as §2
SF3B1 pre-mRNA [21] = test: Modulation of splicing in SF3B1 pre-mRNA in human HCT-116 cells assessed as intron 13 retention level at 750 nM incubated for 4 hrs by qRT-PCR analysis; format: functional, cell-based; conditions: filed as modulator; outline: as §2
SF3A1 pre-mRNA [22] = test: Modulation of splicing in SF3A1 pre-mRNA in human HCT-116 cells assessed as intron 6 retention level at 750 nM incubated for 4 hrs by qRT-PCR analysis; format: functional, cell-based; conditions: filed as modulator
SF3A3 pre-mRNA [23] = test: Modulation of splicing in SF3A3 pre-mRNA in human HCT-116 cells assessed as intron 5 retention level at 750 nM incubated for 4 hrs by qRT-PCR analysis; format: functional, cell-based; conditions: filed as modulator

Which Activity (HCT-116 [1]) does the source give for `CC[C@H](OC)[C@@H](C)[C@@H]1O[C@H]1[C@@H](O)[C@H](C)/C=C/C=C(\C)[C@H]1OC(=O)C[C@H](O)CC[C@@](C)(O)[C@@H](OC(C)=O)/C=C/[C@@H]1C` here?
Its Activity is “Non-Toxic”.

What about the Activity (SF3A1 pre-mRNA [2]) of the same compound?
The Activity was “inactive”.

And the Activity (DNAJB1 pre-mRNA [3])?
Its Activity is greater than 3.

And the GI50 at 72 h [4]?
Its GI50 at 72 h is 470 nM.

What about the Activity (SF3B1 pre-mRNA [5]) of the same compound?
The Activity was less than 3.

And the Activity (SF3B1 pre-mRNA [6])?
Its Activity is “inactive”.

What about the Activity (SF3B2 pre-mRNA [7]) of the same compound?
Its Activity is greater than 3.

And the Activity (AURKA pre-mRNA [8])?
Its Activity is “Active”.

What about the Activity (SF3A1 pre-mRNA [9]) of the same compound?
Its Activity is greater than 3.

And the Activity (SF3A3 pre-mRNA [10])?
The Activity was less than 3.

And the Activity (HCT-116 [11])?
The Activity was “inactive”.

And the Activity (SF3A3 pre-mRNA [12])?
The Activity was “inactive”.

What about the Activity (HCT-116 [13]) of the same compound?
Its Activity is “Non-Toxic”.

What about the Activity (DNAJB1 pre-mRNA [14]) of the same compound?
The Activity was “inactive”.

And the Activity (HCT-116 [15])?
The Activity was “Active”.

And the Activity (SF3B2 pre-mRNA [16])?
The Activity was “inactive”.

Which results are given for `CC[C@H](OC)[C@@H](C)[C@H]1O[C@@H]1[C@@H](OC)[C@H](C)/C=C/C=C(\C)[C@H]1OC(=O)C[C@H](O)CC[C@@](C)(O)[C@@H](OC(C)=O)/C=C/[C@@H]1C`?
GI50 at 72 h [4]: 40.5 nM; Activity (HCT-116 [17]): Non-Toxic; Activity (AURKA pre-mRNA [18]): Active; Activity (DNAJB1 pre-mRNA [19]): > 3; Activity (SF3B2 pre-mRNA [20]): > 3; Activity (SF3B1 pre-mRNA [21]): < 3; Activity (SF3A1 pre-mRNA [22]): > 3; Activity (SF3A3 pre-mRNA [23]): < 3
